NLRP3 yeast inh: NALP3 inflammasome inhibitors in reconstituted yeast, primary screen, luminescence, uHTS. Yeast reconstituted NLRP3/ASC/caspase-1, beta-gal luminescence, 24 h. inhibition, % at 10 µM. actives 0.39% (n = 330,000). AID 2825, 2010;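 active means inhibition of 50% or more; inactive means inhibition below 50%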;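 further: plate controls were induced DMSO wells for no effect and uninduced yeast grown without galactose for full effect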
Calb FLC: C. albicans growth inhibition with fluconazole, primary screen, CaCi-2 strain, Alamar Blue fluorescence | actives 0.57% (n = 300,000) | C. albicans CaCi-2 + fluconazole, 48 h | growth inhibition, % (concentration not given with the values);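 active means growth inhibition above about 58% in most replicates, limit read from the data, passing the limit was not always enough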;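 further: all wells also contain fluconazole at 8 µg/ml as a sub-toxic cotreatment; 0% = median of DMSO wells and 100% = median of geldanamycin control wells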
CSC inhib: cancer stem cell viability inhibitors, primary screen, luminescence | cancer stem cell-like cells viability | inhibition, % at 7.5 µM | actives 1.1% (n = 300,000) | AID 2717, 2010; in the data active means inhibition above about 75%; tested in HMLE shEcad cells
T cruzi inh: inhibitors of intracellular T. cruzi growth, primary screen, luminescence, NIH3T3 host cells | T. cruzi beta-gal in NIH3T3, 90 h | actives 1.4% (n = 300,000) | inhibition, % (test concentration not listed) | AID 1885, 2009;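 active means mean inhibition across valid replicates above about 55%, limit read from the data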;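 further: signal also drops with host cell toxicity which is not excluded here; 0% = plate median of DMSO wells and 100% = zero luminescence signal; higher percent means less beta-gal luminescence so fewer parasites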
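Incubation – ≥90 h infection period, 3 h prior cell attachment · System – NIH/3T3 fibroblasts plus reporter T. cruzi · Doses – compound pinned at 50 nL/well, DMSO · Read-out basis – percent inhibition of parasite-derived β-gal signal · Signal – luminescent β-galactosidase signal after 60 min lysis · Also added – 5000 T. cruzi trypomastigotes/well · Medium – Low-serum DMEM with 2% FBS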
Mdm2 MdmX PPI: inhibitors of human Mdm2-MdmX association, primary screen, cell-based, luminescence, split luciferase, SaOS-2, uHTS | SaOS-2 split-luciferase Mdm2/MdmX complementation | Protein Mdm4 (Homo sapiens) + E3 ubiquitin-protein ligase Mdm2 (Homo sapiens), … | inhibition, % at 8 µM | actives 3% (n = 330,000);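 active means inhibition of at least 50% at 8 µM in the primary screen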
Target sequence (O15151 whole entry, looked up): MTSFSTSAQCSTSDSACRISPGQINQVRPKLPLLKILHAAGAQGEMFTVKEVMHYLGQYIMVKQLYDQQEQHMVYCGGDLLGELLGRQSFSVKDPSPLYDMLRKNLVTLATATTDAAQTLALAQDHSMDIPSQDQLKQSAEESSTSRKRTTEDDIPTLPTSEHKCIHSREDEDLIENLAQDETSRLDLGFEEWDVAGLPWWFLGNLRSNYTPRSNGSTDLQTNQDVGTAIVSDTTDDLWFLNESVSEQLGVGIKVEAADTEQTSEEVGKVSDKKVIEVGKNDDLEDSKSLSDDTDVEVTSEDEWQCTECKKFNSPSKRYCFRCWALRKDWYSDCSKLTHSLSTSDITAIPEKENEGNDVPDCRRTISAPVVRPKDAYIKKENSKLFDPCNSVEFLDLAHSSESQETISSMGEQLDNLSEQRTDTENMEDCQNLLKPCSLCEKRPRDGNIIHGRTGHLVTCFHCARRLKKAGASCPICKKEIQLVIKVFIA
Target sequence (Q00987 whole entry, looked up): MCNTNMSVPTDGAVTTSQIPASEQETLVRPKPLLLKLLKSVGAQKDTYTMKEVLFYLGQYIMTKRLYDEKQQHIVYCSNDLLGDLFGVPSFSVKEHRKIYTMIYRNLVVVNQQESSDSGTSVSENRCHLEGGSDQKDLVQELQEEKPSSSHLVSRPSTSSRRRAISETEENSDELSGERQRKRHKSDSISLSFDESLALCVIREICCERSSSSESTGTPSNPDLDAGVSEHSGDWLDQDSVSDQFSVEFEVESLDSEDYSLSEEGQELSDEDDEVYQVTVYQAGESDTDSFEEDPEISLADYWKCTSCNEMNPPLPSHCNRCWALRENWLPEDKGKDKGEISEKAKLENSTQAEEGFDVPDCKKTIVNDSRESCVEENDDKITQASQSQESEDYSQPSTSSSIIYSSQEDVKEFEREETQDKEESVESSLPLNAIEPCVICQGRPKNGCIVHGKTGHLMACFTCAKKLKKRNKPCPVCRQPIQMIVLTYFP
Beta cell apopt: inhibitors of cytokine-induced beta cell apoptosis, primary screen, luminescence | INS-1E cytokine-induced death, ATP luminescence, 48 h; percent of positive-control rescue, neutral wells zero | protection from apoptosis, % (no concentration beside the values) | actives 0.8% (n = 300,000);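 active means Every replicate reaches about 75%, or at least half do and their mean reaches it too, limit read from the data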;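 further: 0% = cytokine-treated negative control wells and 100% = positive control rescue; higher means more ATP so stronger rescue from cytokine killing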
Mdm2 MdmX conf: Mdm2-MdmX complex disruptors, retested hits, confirmation, luminescence, single concentration. inhibition, % at 8 µM. AID 489028, 2010. shares compounds with Mdm2 MdmX PPI. actives 55% (n = 10,000). Mdm2-MdmX binding, luminescent assay; in the data active means inhibition above about 40%
FLuc counter: full-length luciferase signal inhibition, confirmation, counter-screen for Mdm2/MdmX interaction inhibitor project, cell-based, single concentration, SaOS-2 | shares compounds with Mdm2 MdmX PPI | SaOS-2 full-length luciferase counterscreen, luminescence | inhibition, % at 8 µM | actives 77% (n = 6,200);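 active means mean inhibition at 8 µM reaching about 37%, which flags the compound as non-specific, limit read from the data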;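 further: p53-null SaOS-2 cells with luciferase driven by a doxycycline-inducible promoter; compound on cells about two nights before reading with doxycycline added after day one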
Numbers without * were called inactive. Shown are actives, neighbours in structure and some others; about 5.3% of the full set was active somewhere.

What do the screens show for `CC(C)NC1=C(Cl)C(=O)c2ccccc2C1=O`?
NLRP3 yeast inh: -19.5; Calb FLC: 19.4; CSC inhib: 31.2; T cruzi inh: -12.0; Mdm2 MdmX PPI: 31.9; Beta cell apopt: 69.5

Results for Cc1ccc(C(=O)NC(=O)CSc2ncccc2C(=O)O)cc1 ?
NLRP3 yeast inh: -3.2; Calb FLC: -3.7; CSC inhib: -0.2; T cruzi inh: -3.1; Mdm2 MdmX PPI: -36.7; Beta cell apopt: -5.6

Results for O=C(Cc1sc(-c2ccccc2Cl)nc1-c1ccccc1)Nc1ccccc1 ?
NLRP3 yeast inh: 3.1; Calb FLC: 1.8; CSC inhib: 2.8; T cruzi inh: -2.5; Mdm2 MdmX PPI: 72.2*; Beta cell apopt: 4.6; Mdm2 MdmX conf: 24.9

How did CCn1cc(S(=O)(=O)CC(=O)Nc2cc(C)ccc2C)c2ccccc21 do in these assays?
NLRP3 yeast inh: 5.8; Calb FLC: 0.5; CSC inhib: -13.6; T cruzi inh: -5.6; Mdm2 MdmX PPI: 10.2; Beta cell apopt: -12.1

Results for COC(=O)[C@]1(Cc2ccccc2)N[C@H](c2ccc(-c3ccc(Cl)c(Cl)c3)cc2)[C@@H]2C(=O)N(C)C(=O)[C@@H]21 ?
NLRP3 yeast inh: -7.1; Calb FLC: 3.1; CSC inhib: 5.6; T cruzi inh: 26.8; Mdm2 MdmX PPI: 55.6*; Beta cell apopt: 0.9; Mdm2 MdmX conf: 51.2*; FLuc counter: 82.0*

How did Cc1ccn2c(Nc3ccccc3)c(-c3ccccn3)nc2c1 do in these assays?
NLRP3 yeast inh: 33.4; Calb FLC: 5.4; CSC inhib: 80.9*; T cruzi inh: 61.7*; Mdm2 MdmX PPI: 81.1*; Beta cell apopt: 96.3*; Mdm2 MdmX conf: 82.8*; FLuc counter: 21.3

Results for COc1cc(/C=C2/SC(=O)N(Cc3ccccc3Cl)C2=O)ccc1OCc1ccncc1 ?
NLRP3 yeast inh: -6.2; Calb FLC: -6.4; CSC inhib: 34.0; T cruzi inh: 34.9; Mdm2 MdmX PPI: 50.7*; Beta cell apopt: 3.3; Mdm2 MdmX conf: 20.5

What do the screens show for `O=C(N/N=C/c1ccccc1)c1ccc(CN2C(=O)c3cccc4cccc2c34)cc1`?
NLRP3 yeast inh: 14.5; Calb FLC: 14.0; CSC inhib: 49.3; T cruzi inh: 12.5; Mdm2 MdmX PPI: 7.6; Beta cell apopt: -5.3

How did CN1C2CCC1/C(=C\c1ccccc1F)C(=O)/C2=C/c1ccccc1F do in these assays?
NLRP3 yeast inh: 44.7; Calb FLC: -11.1; CSC inhib: 23.3; T cruzi inh: 31.9; Mdm2 MdmX PPI: 58.6*; Beta cell apopt: 4.1; Mdm2 MdmX conf: 41.2*; FLuc counter: 35.1

How did CC(CCc1ccccc1)NC(=O)c1cccnc1 (centres undefined) do in these assays?
NLRP3 yeast inh: 0.0; Calb FLC: -6.0; CSC inhib: -11.2; T cruzi inh: -3.7; Mdm2 MdmX PPI: 14.9; Beta cell apopt: -2.3

How did CCOC(=O)/C(=C\C=C1/Sc2ccccc2N1CC)C(C)=O do in these assays?
Calb FLC: 3.9; CSC inhib: -10.5; T cruzi inh: 28.7; Beta cell apopt: -7.8

Results for O=C(O)c1cccc(NC(=O)C23CC4CC(C2)CC(n2cnc(Cl)n2)(C4)C3)c1 ?
NLRP3 yeast inh: 0.3; Calb FLC: 2.5; CSC inhib: 6.9; T cruzi inh: -22.0; Mdm2 MdmX PPI: 11.9; Beta cell apopt: -6.9

Results for Cc1ccc(-n2c(SCC(=O)N3CCCc4ccccc43)nnc2-c2cccnc2)c(C)c1 ?
NLRP3 yeast inh: 17.4; Calb FLC: 3.2; CSC inhib: -0.6; T cruzi inh: 8.6; Mdm2 MdmX PPI: -2.0; Beta cell apopt: -0.9

How did Cc1ccc(C)c(NC(=O)CSc2n[nH]c(-c3ccncc3)n2)c1 do in these assays?
NLRP3 yeast inh: -0.1; Calb FLC: -2.0; CSC inhib: -8.8; T cruzi inh: -21.2; Mdm2 MdmX PPI: 9.5; Beta cell apopt: 9.9

How did COc1ccc(OC)c(C2NC(=O)CCC2[N+](=O)[O-])c1 (centres undefined) do in these assays?
NLRP3 yeast inh: 9.6; Calb FLC: 0.5; CSC inhib: -2.1; T cruzi inh: -8.5; Mdm2 MdmX PPI: -35.6; Beta cell apopt: -13.3

What do the screens show for `CCOc1ccc(-c2cc(CCCC(=O)Nc3cccc(OC)c3)no2)cc1`?
NLRP3 yeast inh: 5.7; Calb FLC: 1.7; CSC inhib: 56.5; T cruzi inh: -13.9; Mdm2 MdmX PPI: 53.9*; Beta cell apopt: -5.8; Mdm2 MdmX conf: 44.9*; FLuc counter: 61.0*

How did Cc1ccc(-n2nc3c([n+]2[O-])CCc2c-3no[n+]2[O-])cc1 do in these assays?
NLRP3 yeast inh: -7.6; Calb FLC: -10.3; CSC inhib: 8.3; T cruzi inh: -73.6; Mdm2 MdmX PPI: 52.9*; Beta cell apopt: 30.1; Mdm2 MdmX conf: 11.2

What do the screens show for `Cc1ccc(-n2c(-c3ccccc3)c[n+]3c2CCc2ccccc2-3)c(C)c1`?
NLRP3 yeast inh: -3.3; Calb FLC: 102.1*; CSC inhib: 28.3; Mdm2 MdmX PPI: 81.8*; Beta cell apopt: 129.6*; Mdm2 MdmX conf: 65.5*; FLuc counter: 26.4

Results for COC(=O)[C@]1(CC(C)C)N[C@H](c2ccc(-c3ccc(Cl)c(Cl)c3)cc2)[C@@H]2C(=O)N(C)C(=O)[C@@H]21 ?
NLRP3 yeast inh: 16.1; Calb FLC: -7.8; CSC inhib: 35.7; T cruzi inh: 17.5; Mdm2 MdmX PPI: 57.2*; Beta cell apopt: 9.6; Mdm2 MdmX conf: 28.2

How did Fc1ccccc1CNCC1CCCO1 (centres undefined) do in these assays?
NLRP3 yeast inh: 14.8; Calb FLC: 10.3; T cruzi inh: -0.2; Mdm2 MdmX PPI: 0.3

Results for CCCCc1ccc(NC(=O)CSc2nc(=O)n(CCN(CC)CC)c3c2CCCC3)cc1 ?
NLRP3 yeast inh: 14.7; Calb FLC: 47.3; CSC inhib: 4.5; T cruzi inh: 42.7; Mdm2 MdmX PPI: 87.5*; Beta cell apopt: 25.3; Mdm2 MdmX conf: 53.9*; FLuc counter: 61.5*

What do the screens show for `COc1ccc(-c2n(Cc3ccccc3)c3ccccc3[n+]2Cc2ccccc2)cc1`?
NLRP3 yeast inh: -1.6; Calb FLC: inconclusive; CSC inhib: 24.6; T cruzi inh: 45.3; Mdm2 MdmX PPI: 89.4*; Beta cell apopt: 113.0*; Mdm2 MdmX conf: 89.2*; FLuc counter: 21.1

Assay outcomes (PubChem)
